# Compound activity as filed in PubChem.
# GRIN3A LBD mod – binders of NR3A ligand-binding domain, primary screen, biophysical, differential scanning fluorimetry, uHTS | Glutamate receptor ionotropic, NMDA 3A (GRIN3A) ligand-binding domain | NR3A LBD differential scanning fluorimetry, Tm shift; 0% = protein alone, 100% = glycine-bound protein | Tm shift relative to glycine control, % at 25 µM | actives 2.5% (n = 340,000) | AID 1259313, 2017;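 active = melting temperature shift of at least 10% of the positive control shift, at one fixed dose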
# EBI2 antag – EBI2 receptor antagonists, beta-arrestin recruitment, primary screen, cell-based, luminescence, 7a,25-OHC stimulation, uHTS | 7a,25-OHC stimulated | inhibition, % at 5 µM | actives 0.81% (n = 360,000) | G-protein coupled receptor 183 (Homo sapiens), P32249; in the data active = inhibition above about 38%;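 note: enzyme fragment complementation signal reports receptor beta-arrestin coupling in cells; 0% = agonist plus DMSO wells and 100% = wells without agonist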
# Target sequence (P32249 whole entry, looked up, the tested form may be a part): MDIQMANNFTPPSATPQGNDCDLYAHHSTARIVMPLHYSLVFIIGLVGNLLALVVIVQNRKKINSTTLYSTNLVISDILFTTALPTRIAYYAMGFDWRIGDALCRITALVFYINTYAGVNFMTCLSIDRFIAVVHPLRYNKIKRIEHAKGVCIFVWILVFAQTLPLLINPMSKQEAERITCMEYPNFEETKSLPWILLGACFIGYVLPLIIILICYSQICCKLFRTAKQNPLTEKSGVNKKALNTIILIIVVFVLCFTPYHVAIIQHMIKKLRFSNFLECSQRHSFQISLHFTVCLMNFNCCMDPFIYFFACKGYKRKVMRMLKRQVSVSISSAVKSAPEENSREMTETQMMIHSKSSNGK
# MPTP inh – mitochondrial permeability transition pore inhibitors, primary screen, biochemical, isolated mouse mitochondria, absorbance | Ca2+ swelling absorbance, 30 min | inhibition, % at 10 µM | actives 1.4% (n = 360,000) | AID 602449, 2012;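 active = inhibition of 50% or more, scaled per plate between neutral and stimulator controls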;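 note: 0% = DMSO wells given calcium and 100% = 1 mM EGTA wells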
# SENP1 inh – human SENP1 catalytic domain inhibitors, primary screen, biochemical, FRET, uHTS. Sentrin-specific protease 1 (Homo sapiens), Q9P0U3. recombinant SENP1 catalytic domain, CyPet-SUMO1-YPet FRET cleavage. inhibition, % at 10 µM. actives 0.21% (n = 360,000). AID 624204, 2012;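 active = inhibition at least 30% at 10 µM, raw YFP signal under a set limit, fluorescence ratio 0.5 to 1.5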;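 note: 0% = enzyme with DMSO and 100% = no enzyme wells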
# Target sequence (Q9P0U3 419-644 limits assumed): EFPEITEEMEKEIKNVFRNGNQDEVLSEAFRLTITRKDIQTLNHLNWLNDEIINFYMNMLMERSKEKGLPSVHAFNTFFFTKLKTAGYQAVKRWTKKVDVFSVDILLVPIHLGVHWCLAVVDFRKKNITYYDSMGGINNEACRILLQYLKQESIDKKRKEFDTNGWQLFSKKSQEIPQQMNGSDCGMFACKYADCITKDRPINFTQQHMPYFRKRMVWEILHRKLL
#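 Assay system: hSENP1 catalytic domain, recombinant. Amount: SENP1 enzyme, 20 pM final. Schedule: 50 min reaction, RT, dark. Technique: FRET, CFP and YFP emission. Control set: no-enzyme wells low, DMSO-plus-enzyme wells high control.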
# Rh123 counter – fluorescence retest of MPTP screen hits in isolated mitochondria, single concentration. shares compounds with MPTP inh. membrane potential, Rhodamine 123 fluorescence. inhibition, % at 10 µM. actives 78% (n = 5,000); in the data active = inhibition above about 22%;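 note: 0% = DMSO vehicle and 100% = positive control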
# MPTP swell DR – mitochondrial permeability transition pore inhibitors, dose response, biochemical, absorbance, uHTS hits; shares compounds with MPTP inh; isolated mitochondria swelling; IC50, µM; actives 58% (n = 780); AID 651561, 2012; in the data active = IC50 below about 20 µM
# MPTP cs DR – fluorescent counter-screen in isolated mitochondria, dose response, counter-screen for MPTP inhibitor project, biochemical, fluorescence, uHTS hits; shares compounds with MPTP inh; isolated mitochondria counterscreen, fluorescence read-out; IC50, µM; actives 49% (n = 780); AID 651564, 2012; in the data active = IC50 below about 80 µM
# An asterisk follows results filed as active; i = inactive; · = no result shown. Only some compounds are listed: those with a hit (about 4.4% of all), similar ones and a draw of the others.
SMILES,GRIN3A LBD mod,EBI2 antag,MPTP inh,SENP1 inh,Rh123 counter,others
CC(C)Cc1nnc(NC(=O)C2CCN(C(=O)c3ccc(F)cc3)CC2)s1,0,12,-1,1,·,
COCc1cc(C)nc2sc(C(=O)Nc3ccccc3Br)c(N)c12,0,33,1,-24,·,
Cc1ccccc1NC(=S)NC(NC(=O)COc1ccccc1)C(Cl)(Cl)Cl (centres undefined),-5,4,80*,1,83*,
CC(C)(c1ccccc1)c1ccc(OCCCNCCO)cc1,2,0,94*,1,-9,MPTP swell DR=5.9*;MPTP cs DR=>80
CC(=O)N1CCN(S(=O)(=O)c2cccc(C(=O)OCc3ccc(C(C)(C)C)cc3)c2)CC1,-5,-4,90*,3,90*,
O=C1C2C(C(=O)N1/N=C/c1cc(Br)cc([N+](=O)[O-])c1O)C1C=CC2C12CC2 (centres undefined),-2,1,-2,12,·,
O=C(Nc1cccc(Cl)c1)Nc1nc(-c2ccc(Cl)cc2)cs1,36*,5,92*,-1,94*,
Nc1ccc(Nc2ccccc2N)cc1,-4,4,1,-23,·,
OC(COCc1cccs1)CN1CCN(c2cccc(Cl)c2)CC1 (centres undefined),-5,4,-1,1,·,
O=C(O)[C@H](Cc1c[nH]c2ccccc12)Nc1ncccc1[N+](=O)[O-],0,-5,0,0,·,
c1ccc(-c2nc(SCc3nc4ccccc4[nH]3)c3oc4ccccc4c3n2)cc1,-3,29,50*,-13,85*,
Cc1cc(Nc2ccccc2)nc(NCc2ccccc2)n1,-6,-7,90*,1,92*,
O=C(c1cccc(F)c1)N1CCN(c2cccc(Cl)c2)CC1,-1,5,1,-2,·,
Cc1ccc(-c2cccc(OC(=O)c3ccccc3F)c2)cc1,1,7,2,1,·,
Cc1ccc(-c2noc(CCC(=O)NCCCN3CCN(c4ccc(F)cc4)CC3)n2)cc1,-4,2,93*,-6,8,MPTP swell DR=7*;MPTP cs DR=28*
CCSc1nc2sc3c(c2c(=O)n1C1CCCCC1)CCN(C)C3,1,12,50*,-51,30*,
O=C(NC(=S)Nc1nc2c(s1)CCCC2)c1ccc(C(=O)c2ccccc2)cc1,-2,20,6,2,·,
COc1cc(CSc2nnnn2-c2ccc(C)cc2)cc(OC)c1OC,-4,5,92*,2,89*,
O=C(CSc1nc2ccc(Cl)cc2[nH]1)NC1CCCc2ccccc21 (centres undefined),-31,15,63*,2,62*,
Cc1ccc(NC(=O)Cn2c(/C=C/c3ccccc3)nc3ccccc32)cc1C,7,12,63*,-14,60*,
O=c1[nH]nnc2c1sc1nc(N3CCOCC3)c3c(c12)CCCC3,0,4,4,-7,·,
O=C(CSc1nc(Nc2ccccc2)nc(N2CCOCC2)n1)Nc1ccc([N+](=O)[O-])cc1,15*,26,74*,1,70*,
Fc1cc(F)cc(NC(=S)Nc2ccccc2N2CCOCC2)c1,0,-8,94*,2,102*,
Cc1nc(/C(N)=N/OC(=O)c2c(-c3ccccc3Cl)noc2C)cs1,0,-5,7,1,·,
Cc1cccc(OCC(=O)Nc2nc3ccc([N+](=O)[O-])cc3s2)c1,0,-4,67*,-49,87*,
SMILES,GRIN3A LBD mod,EBI2 antag,MPTP inh,SENP1 inh,Rh123 counter,others
CC(=O)Nc1ccc(-c2ccnc3c2CC(C)(C(=O)NCc2cccc(Cl)c2)O3)cc1 (centres undefined),·,1,0,1,·,
CC(CCc1ccccc1)NC(=O)/C=C/c1ccc(Cl)cc1 (centres undefined),-7,31,4,1,·,
CCOc1ccc(C2C=C(c3ccc(C)cc3)Nc3nnnn32)cc1 (centres undefined),3,13,73*,-24,26*,
CCOC(=O)c1ccc(NC(=O)Nc2nc3ccccc3s2)cc1,·,5,83*,1,91*,
COc1cc2ccccc2cc1C(=O)N(CCN(C)C)c1nc2c(C)cccc2s1,1,5,69*,2,-8,MPTP swell DR=i;MPTP cs DR=>80
Cc1cc(C)cc(C(=O)N2CCN(Cc3ccc4c(c3)OCO4)CC2)c1,0,5,0,0,·,
CSc1nc2ccc(NS(=O)(=O)c3ccc(Br)s3)cc2s1,10,5,84*,-1,75*,
CC(=O)Nc1ccc(S(=O)(=O)Oc2ccc(N3C(=O)C4CCCCC4C3=O)cc2)cc1 (centres undefined),5,8,83*,3,52*,
CC(c1ccco1)N(C(=O)c1ccccc1NS(=O)(=O)c1cccc([N+](=O)[O-])c1)c1ccccn1 (centres undefined),-2,-6,51*,-3,78*,
CCOc1ccc(NC(=O)CCC(=O)NNS(=O)(=O)c2ccccc2[N+](=O)[O-])cc1,-2,4,-2,1,·,
O=C(Nc1ncc(S(=O)(=O)c2ccc([N+](=O)[O-])cc2)s1)c1ccc2ccccc2c1,22*,-18,94*,5,31*,
CC(C)C[C@H](NC(=O)N1CC(=O)Nc2ccccc21)C(=O)N[C@H](C(=O)O)c1ccccc1,-3,-5,-1,1,·,
COc1cccc(NC(=O)NC2(C(F)(F)F)Oc3ccccc3O2)c1,-2,-1,97*,1,83*,
Cc1cc(C)c2[nH]c(=O)c(CN(CC3CCCO3)C(=S)NCc3ccco3)cc2c1 (centres undefined),2,-9,-7,-1,·,
O=C(NC1(C(F)(F)F)NC(=O)N(c2ccc(F)cc2)C1=O)c1ccncc1 (centres undefined),-4,-8,3,3,·,
CCOc1ccc(NC(=O)c2ccc(S(=O)(=O)N(C)C)cc2)cc1,1,7,-1,1,·,
CN(C1CCCCC1)S(=O)(=O)c1ccc(NC(=S)NC(=O)c2cccs2)cc1,2,26,2,-4,·,
Cc1ccc(S(=O)(=O)NC[C@H]2O[C@@H](n3cnc4c(N)ncnc43)[C@H](O)[C@@H]2O)cc1,·,2,-1,-1,·,
COc1nc(N)nc2c1ncn2C1OC(CO)CC1O (centres undefined),-4,1,-2,3,·,
Cc1ccc(CN2CCSc3ccc(C(=O)N4CCN(c5ncccn5)CC4)cc32)cc1,-1,27,66*,0,95*,
COC(=O)c1ccc(NC(=O)Nc2ccc(F)cc2F)cc1,5,1,86*,-3,96*,
CS(=O)(=O)c1ccc(NC(=O)c2cccc(-n3cnnn3)c2)cc1,-7,-9,0,0,·,
